Assay results of several laboratories.
Lines come from different studies, so protocols differ.
Target: cAMP-dependent protein kinase catalytic subunit alpha (PRKACA, Homo sapiens, UniProt P17612)

| Structure (SMILES) | read-out | method | concentration | remaining binding |
| --- | --- | --- | --- | --- |
| C[C@@H]1CN(c2ccc3ncc(-c4ccc5[nH]nc(C6CC6)c5c4)n3n2)C[C@H](C)O1 | binding | competition with immobilised ligand | 50 nM | 88% |
| Cc1cnc(Nc2ccc(C(=O)N3CCC(N4CCCC4)CC3)cc2)nc1-c1cc2ccccc2s1 | binding | competition with immobilised ligand | 1 µM | 67% |
| Nc1cnc(N2CCc3cc(S(=O)(=O)Nc4c(F)cc(Cl)cc4F)cc(N4CCCC4=O)c32)nc1 | cell-free assay | competition with immobilised ligand | 1 µM | 100% |
| CC(C)(C)c1ccc(-c2nc(CBr)nn2-c2cccc(O)c2)cc1 | cell-free assay | competition with immobilised ligand | 10 µM | 86% |
| O=C(Nc1c[nH]nc1C(=O)NC1CCNCC1)c1cc(F)cc(F)c1 | binding | competition with immobilised ligand | 1 µM | 100% |
| O=C(Nc1ccc(Oc2ccc(F)cc2)cc1)N1CCc2ncccc2[C@H]1c1ccc(F)cc1 | cell-free assay | competition with immobilised ligand | 1 µM | 95% |
| FC(F)(F)Oc1cccc(-c2cnc3ccc(-c4ccncc4)nn23)c1 | cell-free assay | competition with immobilised ligand | 5 µM | 91% |
| O=C(N1CCS(=O)(=O)CC1)N1C[C@H](c2ccc(OC(F)(F)F)cc2)C[C@H](c2nc(C3CC3)no2)C1 | cell-free assay | competition with immobilised ligand | 1 µM | 100% |
| O=C(NCCCN1CCOCC1)c1ccc(Nc2nccc(-c3cc4ccccc4s3)n2)cc1 | binding | competition with immobilised ligand | 1 µM | 95% |
| c1ccc(N2CCN(Cc3nc4ccccc4[nH]3)CC2)nc1 | cell-free assay | competition with immobilised ligand | 1 µM | 91% |
| O=C(c1ccc(Nc2ncc(Cl)c(-c3cc4ccccc4s3)n2)cc1)N1CCC(N2CCCC2)CC1 | binding | competition with immobilised ligand | 1 µM | 90% |
| COc1cnc(Nc2cccc(S(N)(=O)=O)c2)nc1N1CCN(c2ccccc2)C(=O)C1 | binding | competition with immobilised ligand | 1 µM | 100% |
| Cc1c(NC(=O)c2cc(C(N)=O)nc3cc(F)ccc23)c(C(F)(F)F)nn1Cc1ccc(C#N)cc1 | cell-free assay | competition with immobilised ligand | 1 µM | 78% |
| c1cnn2ncc(-c3ccnc(N4CCC45COC5)n3)c2c1 | binding | – | 1 µM | 100% |
| CCN1CCN(Cc2ccc(C(=O)Nc3ccc(C)c(Oc4ccc5c(c4)CC(=O)N5)c3)cc2C(F)(F)F)CC1 | binding | competition with immobilised ligand | 1 µM | 100% |
| C[C@H]1CCN(c2nccc(-c3cnn4ncccc34)n2)C1 | binding | – | 1 µM | 100% |
| COc1cnc(Nc2cccc(S(N)(=O)=O)c2)nc1N1CCN(c2ccccc2)CC1 | binding | competition with immobilised ligand | 1 µM | 100% |
| CN(C)c1ncc(F)c(-c2cnn3ncccc23)n1 | binding | – | 1 µM | 86% |
| O=C(O)c1cc(-c2ccc(C3CCNCC3)cc2)c2ccc(-c3ccc(C(F)(F)F)cc3)cc2c1 | cell-free assay | competition with immobilised ligand | 1 µM | 100% |
| CN(CCCC(F)(F)F)c1nccc(-c2cnn3ncccc23)n1 | binding | – | 1 µM | 100% |
| COc1ncc2cc3ccccc3nc2c1C#N | cell-free assay | competition with immobilised ligand | 5 µM | 100% |
